Experimental data from ChEMBL document CHEMBL3621047, “Quaternary Indolizidine and Indolizidone Iminosugars as Potential Immunostimulating and Glycosidase Inhibitory Agents: Synthesis, Conformational Analysis, Biological Activity, and Molecular Docking Study” (J Med Chem, 2015).
Active and inactive are the calls of the source. The calls are words filed in the database; no cut-off is given here.

Experiments:
[1] = test system: Splenocyte; assay: Immunostimulating activity in Swiss albino mouse Splenocytes assessed as increase in ConA-induced cell proliferation upto 2.5 uM after 72 hrs by MTT assay; format: functional, cell-based
Procedure, shortened: (§1)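 Swiss albino mouse splenocytes (2 × 10^6 cells/well) were treated with Con A alone or with test samples at final 0.5, 1, 2.5 and 5 μM. Con A is given as final 10 μg/mL in methods and 10 μM in text. Cells were held 72 h at 37 °C, 5% CO2, in RPMI with 10% FCS, then read by MTT. Values are % of Con A-treated cells (100%), mean ± SEM, n = 5.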

[2] = test system: Splenocyte; assay: Immunostimulating activity in Swiss albino mouse Splenocytes assessed as decrease in ConA-induced IL-4 secretion at 2.5 uM by ELISA; format: functional
Procedure, shortened: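 Supernatants came from Con A-stimulated splenocytes (2 × 10^6 cells/well) with compound at 2.5 or 5 μM. They were spun 2000g for 5 min and stored at −70 °C. IL-4 was measured by ELISA: sample 2 h at 37 °C, then peroxidase conjugate 1 h, substrate developed in the dark. Absorbance was read at 550 nm with 450 nm correction and quantified from an IL-4 standard curve. n = 5.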

[3] = Cytotoxicity against Swiss albino mouse Splenocytes assessed as cell proliferation at 0.5 to 5 uM after 72 hrs by MTT assay; format: cell-based; settings: splenocyte; procedure, shortened: as §1
[4] = Inhibition of bovine liver beta-glucosidase using 10 mM p-nitrophenyl-[…]-D-glucopyranoside as substrate; set-up: species or system Bos taurus
[5] = Immunostimulating activity in Swiss albino mouse Splenocytes assessed as increase in ConA-induced cell proliferation at 1 uM after 72 hrs by MTT assay; format: functional, Splenocyte; procedure, shortened: as §1
[6] = molecular target: T1, Beta-galactosidase (Bos taurus, UniProt Q58D55); assay: Inhibition of bovine liver beta-galactosidase using 10 mM p-nitrophenyl-beta-D-galactopyranoside as substrate
T1 sequence (Q58D55 whole entry): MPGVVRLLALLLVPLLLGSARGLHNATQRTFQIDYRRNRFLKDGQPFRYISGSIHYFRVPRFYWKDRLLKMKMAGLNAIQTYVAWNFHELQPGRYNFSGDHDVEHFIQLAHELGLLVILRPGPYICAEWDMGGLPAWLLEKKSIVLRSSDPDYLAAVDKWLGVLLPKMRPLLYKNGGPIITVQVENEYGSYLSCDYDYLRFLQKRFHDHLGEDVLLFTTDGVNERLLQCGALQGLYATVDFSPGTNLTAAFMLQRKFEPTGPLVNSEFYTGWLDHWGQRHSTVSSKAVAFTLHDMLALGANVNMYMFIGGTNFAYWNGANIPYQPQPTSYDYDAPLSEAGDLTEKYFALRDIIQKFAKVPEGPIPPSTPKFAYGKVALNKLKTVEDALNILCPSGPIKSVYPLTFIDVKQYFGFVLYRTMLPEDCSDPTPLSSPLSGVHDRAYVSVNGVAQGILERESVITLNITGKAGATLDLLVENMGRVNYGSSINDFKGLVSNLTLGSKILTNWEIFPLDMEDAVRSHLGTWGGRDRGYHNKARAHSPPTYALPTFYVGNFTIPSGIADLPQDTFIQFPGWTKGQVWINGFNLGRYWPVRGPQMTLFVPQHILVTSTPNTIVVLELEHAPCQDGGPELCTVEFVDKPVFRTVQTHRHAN
Procedure, shortened: (§2)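 Enzyme (0.1 U/cm3; A. niger α-galactosidase or bovine liver β-galactosidase) was preincubated with inhibitor for 1 h at 37 °C. Substrate was 10 mM p-nitrophenyl α- or β-D-galactopyranoside in 200 mM sodium acetate, reacted 10 min at 37 °C. The reaction was stopped with 200 mM borate pH 9.8 and released p-nitrophenol read at 420 nm. Ki came from Lineweaver–Burk plots; values are the average of five assays.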

[7] = test system: Splenocyte; assay: Immunostimulating activity in Swiss albino mouse Splenocytes assessed as increase in ConA-induced IFN-gamma secretion at 2.5 uM by ELISA; format: functional, cell-based
Procedure, shortened: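 IFN-γ was measured by ELISA in supernatants of splenocytes (2 × 10^6 cells/well). Cells were unstimulated, stimulated with Con A (10 μM), or given Con A plus compound (2.5 or 5 μM) for 24 h. Mean ± SEM, n = 5.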

[8] = Immunostimulating activity in Swiss albino mouse Splenocytes assessed as increase in ConA-induced cell proliferation at 5 uM after 72 hrs by MTT assay; format: functional, Splenocyte; procedure, shortened: as §1
[9] = Inhibition of aspergillus niger alpha-galactosidase using 10 mM p-nitrophenyl-alpha-D-galactopyranoside as substrate; procedure, shortened: as §2
[10] = molecular target: T2, Alpha-mannosidase (Canavalia ensiformis, UniProt C0HJB3); assay: Inhibition of jack bean alpha-mannosidase using 10 mM p-nitrophenyl-alpha-D-mannopyranoside as substrate
T2 sequence (C0HJB3 whole entry): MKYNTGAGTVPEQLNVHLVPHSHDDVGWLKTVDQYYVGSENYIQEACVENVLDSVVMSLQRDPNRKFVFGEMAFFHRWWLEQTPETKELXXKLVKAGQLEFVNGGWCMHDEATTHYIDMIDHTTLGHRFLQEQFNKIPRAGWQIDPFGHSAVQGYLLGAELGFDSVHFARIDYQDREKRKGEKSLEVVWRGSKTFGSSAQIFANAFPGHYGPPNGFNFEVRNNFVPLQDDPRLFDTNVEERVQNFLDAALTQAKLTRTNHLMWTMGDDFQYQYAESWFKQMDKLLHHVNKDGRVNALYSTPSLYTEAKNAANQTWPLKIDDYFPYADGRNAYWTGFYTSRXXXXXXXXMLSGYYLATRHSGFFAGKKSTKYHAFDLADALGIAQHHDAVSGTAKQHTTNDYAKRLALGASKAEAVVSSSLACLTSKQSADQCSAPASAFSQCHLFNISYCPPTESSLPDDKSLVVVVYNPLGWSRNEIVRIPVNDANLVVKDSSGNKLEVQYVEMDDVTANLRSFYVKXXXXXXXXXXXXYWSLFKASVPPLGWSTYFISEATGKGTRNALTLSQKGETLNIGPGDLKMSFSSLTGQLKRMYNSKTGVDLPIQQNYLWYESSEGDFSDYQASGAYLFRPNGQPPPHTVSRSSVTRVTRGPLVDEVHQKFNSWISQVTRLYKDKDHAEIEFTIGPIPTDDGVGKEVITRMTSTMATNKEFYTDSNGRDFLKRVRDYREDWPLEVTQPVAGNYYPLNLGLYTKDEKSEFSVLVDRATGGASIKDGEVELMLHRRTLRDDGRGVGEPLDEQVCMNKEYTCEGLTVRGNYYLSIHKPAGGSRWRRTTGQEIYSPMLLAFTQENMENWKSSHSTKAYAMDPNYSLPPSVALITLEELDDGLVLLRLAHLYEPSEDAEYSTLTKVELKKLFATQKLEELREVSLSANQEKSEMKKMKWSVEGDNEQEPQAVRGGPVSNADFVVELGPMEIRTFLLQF
Procedure, shortened: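 Jack bean α-mannosidase (0.1 U cm−3) was preincubated with compound 1 h at 37 °C. Reaction used 10 mM p-nitrophenyl-α-D-mannopyranoside in 100 mM citrate pH 4.5, 10 min at 37 °C, stopped with 200 mM borate pH 9.8. Read at 420 nm. IC50 and Ki were determined, Ki from Lineweaver–Burk double-reciprocal plots. Mean of five assays.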

[11] = Immunostimulating activity in Swiss albino mouse Splenocytes assessed as increase in ConA-induced cell proliferation at 2.5 uM after 72 hrs by MTT assay; format: functional, Splenocyte; procedure, shortened: as §1
[12] = test system: Splenocyte; assay: Immunostimulating activity in Swiss albino mouse Splenocytes assessed as ConA-induced cell proliferation > 5 uM after 72 hrs by MTT assay; format: functional, cell-based
[13] = Immunostimulating activity in Swiss albino mouse Splenocytes assessed as increase in ConA-induced cell proliferation at 0.5 uM after 72 hrs by MTT assay; format: functional, Splenocyte; procedure, shortened: as §1
[14] = test system: Splenocyte; assay: Immunostimulating activity in Swiss albino mouse Splenocytes assessed as increase in IL-6 secretion at 2.5 uM by ELISA in presence of 10 uM ConA relative to control; format: functional
Procedure, shortened: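 Splenocytes (2 × 10^6 cells/well) were stimulated with 10 μM Con A plus compound (2.5 or 5 μM). Supernatant IL-6 was measured by sandwich ELISA: sample 2 h at 37 °C, biotinylated antibody 1 h, streptavidin–HRP, then substrate in the dark. Absorbance was read at 550 nm with 450 nm correction against an IL-6 standard curve. Mean ± SEM, n = 5.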

[15] = test system: Oryza sativa; assay: Inhibition of rice alpha-glucosidase at 1 mM using 10 mM p-nitrophenyl-alpha-D-glucopyranoside as substrate
Procedure, shortened: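 Rice α-glucosidase (0.1 U cm−3) was preincubated with compound 1 h at 37 °C. Reaction used 10 mM p-nitrophenyl-α-D-glucopyranoside in 100 mM phosphate pH 6.8, 10 min at 37 °C, stopped with 0.1 M Na2CO3. p-Nitrophenol was read at 420 nm. NI means no 50% inhibition at 1 mM. Ki came from Lineweaver–Burk plots. Average of five assays.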

[16] = molecular target: T3, Alpha-mannosidase (Canavalia ensiformis) (UniProt C0HJB3); assay: Inhibition of jack bean alpha-mannosidase at 1 mM using 10 mM p-nitrophenyl-alpha-D-mannopyranoside as substrate
T3 sequence (whole entry): T2 sequence (C0HJB3 whole entry)
Procedure, shortened: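 Jack bean α-mannosidase (0.1 U/cm3) was preincubated with inhibitor for 1 h at 37 °C. Substrate was 10 mM p-nitrophenyl α-D-mannopyranoside in 100 mM citrate pH 4.5, reacted 10 min at 37 °C. The reaction was stopped with 200 mM borate pH 9.8 and absorbance read at 420 nm. Ki came from Lineweaver–Burk plots; average of five assays. NI means under 50% inhibition at 1 mM.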

[17] = molecular target: T4, Beta-galactosidase (Bos taurus) (UniProt Q58D55); assay: Inhibition of bovine liver beta-galactosidase at 1 mM using 10 mM p-nitrophenyl-beta-D-galactopyranoside as substrate
T4 sequence (whole entry): T1 sequence (Q58D55 whole entry)
Procedure, shortened: (§3)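 Galactosidase (0.1 U cm−3) was preincubated with compound 1 h at 37 °C. Reaction used 10 mM p-nitrophenyl-α- or β-D-galactopyranoside in 200 mM sodium acetate, 10 min at 37 °C, stopped with 200 mM borate pH 9.8. Read at 420 nm. NI means no 50% inhibition at 1 mM. Five assays averaged.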

[18] = test system: Aspergillus niger; assay: Inhibition of aspergillus niger alpha-galactosidase at 1 mM using 10 mM p-nitrophenyl-alpha-D-galactopyranoside as substrate; procedure, shortened: as §3

IC50 [4] [nM]	Ki [4] [nM]	inhibition [15] [%]	Structure (SMILES)	Activity [1]	inhibition at 2.5 µM [2] [%]	Activity [3]	Activity [7]	Activity [12]	fold change (FC) [14]	further results
22000	11000	< 50	O=C1CC[C@]2(CO)[C@@H](O)[C@H](O)[C@@H](O)CN12	Active	57	Non-toxic	Active	inactive	12.1	Activity [5]: 80%; IC50 [6]: 800 nM; Ki [6]: 200 nM; Activity [8]: 103%; IC50 [9]: 420 nM; Ki [9]: 330 nM; IC50 [10]: 56 nM; Ki [10]: 35 nM; Activity [11]: 130%; Activity [13]: 13%
342000	113000	< 50	O=C1CC[C@@]2(COCc3ccccc3)[C@@H](O)[C@H](O)[C@H](O)CN12	Active	40	Non-toxic	Active	inactive	4.9	inhibition [16]: < 50%; inhibition [17]: < 50%; inhibition [18]: < 50%
